From ChEMBL document CHEMBL5143562, “α-Synuclein Aggregation Inhibitory Prunolides and a Dibrominated β-Carboline Sulfamate from the Ascidian Synoicum prunum” (J Nat Prod, 2022)
Calls of active or inactive are those of the source. The calls are words filed in the database; no cut-off is given here.

Key:
[1] = target: Alpha-synuclein (Homo sapiens) (UniProt P37840); test: Inhibition of alpha-Synuclein (unknown origin) aggregation at compound to protein molar ratio of 1:1 incubated for 36 hrs under shaking condition and measured every 6 hrs by Thioflavin T based fluorescence assay relative to control; conditions: concentration not given here
In short: (§1)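 Wells held 80 µM α-syn, 50 µM ThT (from 5 mM stock in glycine-NaOH pH 8.0), 80–400 µM compound, saline Tris buffer and a teflon ball. Shaken at 100 rpm, 37 °C, 36 h. Fluorescence (ex 460/em 500 nm) read every 6 h, triplicates. Protein-only wells set 100% aggregation. Percent inhibition taken at end; t50 is the shift in h of the aggregation midpoint.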

[2] = target: Alpha-synuclein (Homo sapiens) (UniProt P37840); test: Binding affinity to alpha-Synuclein (unknown origin) at compound to protein molar ratio of 5:1 incubated for 3 hrs by mass spectroscopy analysis
In short: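 α-Syn (10 µM) in 10 mM ammonium acetate. Compound (100 µM, in methanol) added at 5:1 ligand:protein and kept 3 h at rt. Positive-mode HRESIMS, calibrated with sodium trifluoroacetate. Spectra inspected for extra peaks of protein–ligand complexes; scored yes/no.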

[3] = target: Alpha-synuclein (Homo sapiens) (UniProt P37840); test: Inhibition of alpha-Synuclein (unknown origin) aggregation assessed as time difference in midpoint of aggregation at compound to protein molar ratio of 1:1 incubated for 36 hrs under shaking condition and measured every 6 hrs by Thioflavin T based fluorescence assay relative to control; in short: as §1
[4] = target: Alpha-synuclein (Homo sapiens) (UniProt P37840); test: Inhibition of alpha-Synuclein (unknown origin) aggregation at compound to protein molar ratio of 5:1 incubated for 36 hrs under shaking condition and measured every 6 hrs by Thioflavin T based fluorescence assay relative to control; conditions: concentration not given here; in short: as §1
[5] = target: Alpha-synuclein (Homo sapiens) (UniProt P37840); test: Inhibition of alpha-Synuclein (unknown origin) aggregation assessed as times difference in midpoint of aggregation at compound to protein molar ratio of 5:1 incubated for 36 hrs under shaking condition and measured every 6 hrs by Thioflavin T based fluorescence assay relative to control; in short: as §1
[6] = Toxicity in mouse primary midbrain culture assessed as change in tyrosine hydroxylase positive dopamine neuron at 0.5 uM; format: tissue-based
In short: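 Primary embryonic mouse midbrain cultures given sonicated mouse α-syn PFFs (2.5 µg/mL final) on DIV8. Compound, 0.1% DMSO vehicle or 50 ng/mL GDNF added ~15 min later. Fixed DIV15, immunostained for TH and pSer129-α-syn, DAPI nuclei. Nine fields per well imaged at 10×. TH+ neurons with/without pSyn aggregates counted. ≥3 independent cultures, ≥3 wells each. Randomized-block ANOVA with Benjamini-Krieger-Yekutieli correction, mean ± SD.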

Staphylococcus aureus [7] = test: Antibacterial activity against methicillin-sensitive Staphylococcus aureus ATCC 25923 assessed as inhibition of bacterial growth measured after 18 hrs by resazurin based fluorescent plate reader; format: functional, organism-based; conditions: ATCC 25923, 18 h
In short: (§2)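 Broth microdilution in lysogeny broth; overnight culture (16-18 h, 37.5 °C) adjusted to 5 × 10^5 CFU/mL inoculum. DMSO stocks serially diluted 1:2 (ten-fold series); fusidic acid positive and 5% DMSO negative controls. Plates shaken at 100 rpm, 18 h at 37.5 °C, then 704 µM resazurin added (stock), further 1 h; fluorescence ex 544/em 590 nm.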

Staphylococcus aureus [8] = test: Antibacterial activity against methicillin-resistant Staphylococcus aureus ATCC 43300 assessed as inhibition of bacterial growth measured after 18 hrs by resazurin based fluorescent plate reader; format: functional, organism-based; conditions: ATCC 43300, 18 h; in short: as §2
HEK293 = test: Cytotoxicity against human HEK293 cells measured after 72 hrs by resazurin assay; format: toxicity, cell-based; conditions: hek293, 72 h
In short: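 HEK293 cells, 2000 per well, exposed to compound for 72 h at 37 °C. Medium then swapped for 44 µM resazurin for 6 h and fluorescence read. Viability referenced to 40 µM puromycin (positive) and 0.4% DMSO (negative). IC50 by curve fitting.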

[9] = target: Alpha-synuclein (Mus musculus) (UniProt O55042); test: Inhibition of PFF-induced alpha-Synuclein aggregation in mouse primary midbrain culture assessed as decrease in tyrosine hydroxylase positive dopamine neuron with p-Syn aggregation at 0.5 uM incubated for 7 days by immunostaining analysis; conditions: time 7.0 day
Plasmodium falciparum = test: Antiplasmodial activity against Plasmodium falciparum 3D7 assessed as inhibition of parasite growth incubated for 72 hrs by DAPI staining based confocal microscopic analysis; format: functional, organism-based; conditions: 3D7, 72 h
In short: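 P. falciparum 3D7 in imaging plates, 2% parasitemia, 0.3% hematocrit, 16-point dilution series 0.4 nM–40 µM (N=2), 72 h at 37 °C under 5% O2/5% CO2/90% N2. DAPI stain, confocal imaging. Percent inhibition normalised to in-plate 5 µM puromycin (positive) and 0.4% DMSO (negative) controls. IC50 from sigmoidal nonlinear regression.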

[10] = Selectivity index, ratio of IC50 for cytotoxicity against human HEK293 cells to IC50 for antiplasmodial activity against Plasmodium falciparum 3D7; format: toxicity, cell-based; conditions: read-out: Ratio IC50

SMILES	inhibition [1]	Activity [2]	TIME [3]	inhibition [4]	TIME [5]	Activity [6]	IC50 (Staphylococcus aureus [7])	IC50 (Staphylococcus aureus [8])	Activity (HEK293)	inhibition [9]	IC50 (Plasmodium falciparum)	selectivity ratio [10]
O=C1C=C(c2cc(Br)c(O)c(Br)c2)[C@]2(O1)O[C@]1(OC(=O)C=C1c1cc(Br)c(O)c(Br)c1)C(c1ccc(O)c(Br)c1)=C2c1ccc(O)c(Br)c1	34.3%	Active	9.4 h	99.9%	10 h	Non-Toxic	> 10 µM	> 10 µM	Toxic	Active	–	–
O=C1C=C(c2cc(Br)c(O)c(Br)c2)[C@]2(O1)O[C@]1(OC(=O)C=C1c1cc(Br)c(O)c(Br)c1)C(c1ccc(O)c(Br)c1)=C2c1ccc(O)cc1	–	Active	–	–	–	–	12.2 µM	11.6 µM	–	–	–	–
O=C1C=C(c2ccc(O)cc2)[C@]2(O1)O[C@]1(OC(=O)C=C1c1ccc(O)cc1)C(c1ccc(O)c(Br)c1)=C2c1ccc(O)cc1	24.9%	Active	2 h	92.9%	4 h	–	10.8 µM	16.1 µM	–	–	–	–
O=C1C=C(c2ccc(O)cc2)[C@]2(O1)O[C@@]1(OC(=O)C=C1c1ccc(O)cc1)C(c1ccc(O)cc1)=C2c1ccc(O)cc1	22.1%	Active	0 h	51.5%	2.3 h	–	> 10 µM	> 10 µM	–	–	–	–
O=C1C=C(c2ccc(O)cc2)[C@]2(O1)O[C@]1(OC(=O)C=C1c1ccc(O)cc1)C(c1ccc(O)cc1)=C2c1ccc(O)cc1	60%	Active	6.2 h	75.2%	14.5 h	Non-Toxic	> 10 µM	> 10 µM	Toxic	–	5.1 µM	7.6
O=C(O)c1cc2c([nH]c3ccc(Br)cc32)c(C(=O)c2cn(S(=O)(=O)O)c3ccc(Br)cc23)n1	–	–	–	–	–	–	–	–	Toxic	–	15.1 µM	2.66
O=C1C=C(c2ccc(O)c(Br)c2)[C@]2(O1)O[C@]1(OC(=O)C=C1c1ccc(O)c(Br)c1)C(c1ccc(O)c(Br)c1)=C2c1ccc(O)c(Br)c1	–	Active	–	–	–	–	–	–	–	–	–	–
O=C1C=C(c2ccc(O)cc2)[C@]2(O1)O[C@]1(OC(=O)C=C1c1ccc(O)c(Br)c1)C(c1ccc(O)cc1)=C2c1ccc(O)cc1	39%	Active	1 h	97.6%	4 h	–	> 10 µM	> 10 µM	–	–	–	–
O=C(O[C@@H]1Cc2c(O)cc(O)cc2O[C@@H]1c1cc(O)c(O)c(O)c1)c1cc(O)c(O)c(O)c1	–	Active	9.4 h	98.9%	11.1 h	–	–	–	–	–	–	–
O=C1C=C(c2cc(Br)c(O)c(Br)c2)[C@]2(O1)O[C@]1(OC(=O)C=C1c1cc(Br)c(O)c(Br)c1)C(c1cc(Br)c(O)c(Br)c1)=C2c1cc(Br)c(O)c(Br)c1	13.3%	Active	10 h	89%	13.7 h	Non-Toxic	> 10 µM	> 10 µM	Toxic	–	–	–
O=C1C=C(c2cc(Br)c(O)c(Br)c2)[C@]2(O1)O[C@]1(OC(=O)C=C1c1ccc(O)cc1)C(c1ccc(O)c(Br)c1)=C2c1ccc(O)cc1	–	Active	–	–	–	–	> 10 µM	> 10 µM	–	–	–	–
